Assay results as given in ChEMBL document CHEMBL4118034, “Orbicularisine: A Spiro-Indolothiazine Isolated from Gills of the Tropical Bivalve Codakia orbicularis” (J Nat Prod, 2017).
Activity calls are given as the source filed them. The calls are words filed in the database; no cut-off is given here.

Assays:
[1] = target: CDK2/Cyclin A2 (Homo sapiens) (UniProt P24941+P20248); experiment: Inhibition of human CDK2/Cyclin A assessed as residual activity at 16 uM relative to control; format: protein-complex assay
Pseudomonas aeruginosa = experiment: Antibacterial activity against Pseudomonas aeruginosa ATCC […] at 2 to 256 ug/ml measured after 24 hrs; format: functional, organism-based
Method in brief: (§1)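 Stock: 2.7 mg compound in 100 µL DMSO, then diluted with 900 µL distilled water. Working solutions at 256, 128, 64, 32, 16, 8, 4 and 2 µg/mL; 20 µL of each went into 178 µL Mueller-Hinton broth. Inoculum: 2 µL overnight culture at 0.5 McFarland (1.5*10⁸ CFU/mL). Controls: DMSO–water growth and sterility. Incubation 24 h at 37 °C; wells scored by eye as clear or turbid.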

[2] = target: Cyclin-dependent kinase 5/CDK5 activator 1 (Homo sapiens) (UniProt Q00535+Q15078); experiment: Inhibition of human CDK5/p25 assessed as residual activity at 16 uM relative to control; format: protein-complex assay
Chain of Cyclin-dependent kinase 5/CDK5 activator 1 (Homo sapiens) (Q00535 whole entry): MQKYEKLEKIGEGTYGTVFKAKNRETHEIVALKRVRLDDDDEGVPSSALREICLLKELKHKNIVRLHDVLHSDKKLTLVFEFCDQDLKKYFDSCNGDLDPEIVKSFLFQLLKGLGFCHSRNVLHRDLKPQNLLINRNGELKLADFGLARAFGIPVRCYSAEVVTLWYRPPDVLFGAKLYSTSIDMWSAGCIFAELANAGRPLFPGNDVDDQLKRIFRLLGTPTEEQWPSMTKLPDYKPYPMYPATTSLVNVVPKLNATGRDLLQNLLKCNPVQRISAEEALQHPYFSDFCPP
Chain of Cyclin-dependent kinase 5/CDK5 activator 1 (Homo sapiens) (Q15078 99-307 partner limits assumed): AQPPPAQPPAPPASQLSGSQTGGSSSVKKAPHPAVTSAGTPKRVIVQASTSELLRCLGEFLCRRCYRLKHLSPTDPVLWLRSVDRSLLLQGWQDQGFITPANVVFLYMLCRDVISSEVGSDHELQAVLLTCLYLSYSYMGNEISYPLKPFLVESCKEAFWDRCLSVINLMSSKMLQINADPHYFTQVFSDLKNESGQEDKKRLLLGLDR

[3] = target: Receptor-interacting serine/threonine-protein kinase 3 (Homo sapiens) (UniProt Q9Y572); experiment: Inhibition of human RIPK3 assessed as residual activity at 16 uM relative to control
Chain of Receptor-interacting serine/threonine-protein kinase 3 (Homo sapiens) (Q9Y572 whole entry, looked up): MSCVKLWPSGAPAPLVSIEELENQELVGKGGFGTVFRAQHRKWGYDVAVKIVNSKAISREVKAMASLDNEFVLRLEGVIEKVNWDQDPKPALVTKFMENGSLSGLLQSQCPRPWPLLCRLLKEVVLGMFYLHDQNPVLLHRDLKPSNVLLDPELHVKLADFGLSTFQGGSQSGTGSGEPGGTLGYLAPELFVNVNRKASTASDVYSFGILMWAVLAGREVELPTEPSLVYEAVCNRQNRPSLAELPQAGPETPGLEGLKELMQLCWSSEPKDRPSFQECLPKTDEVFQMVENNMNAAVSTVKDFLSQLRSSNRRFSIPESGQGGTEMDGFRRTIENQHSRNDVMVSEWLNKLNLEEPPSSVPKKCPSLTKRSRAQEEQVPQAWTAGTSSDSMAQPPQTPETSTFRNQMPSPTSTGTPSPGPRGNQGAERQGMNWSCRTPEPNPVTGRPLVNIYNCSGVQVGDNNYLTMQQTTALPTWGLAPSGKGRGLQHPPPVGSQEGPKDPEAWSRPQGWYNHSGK

Enterococcus faecalis = experiment: Antibacterial activity against Enterococcus faecalis ATCC 29212 at 2 to 256 ug/ml measured after 24 hrs; format: functional, organism-based; method in brief: as §1
Streptococcus pneumoniae = experiment: Antibacterial activity against Streptococcus pneumoniae ATCC 49619 at 2 to 256 ug/ml measured after 24 hrs; format: functional, organism-based; method in brief: as §1
Klebsiella pneumoniae = experiment: Antibacterial activity against Klebsiella pneumoniae ATCC 700603 at 2 to 256 ug/ml measured after 24 hrs; format: functional, organism-based; method in brief: as §1
Escherichia coli = experiment: Antibacterial activity against Escherichia coli ATCC 35218 at 2 to 256 ug/ml measured after 24 hrs; format: functional, organism-based; method in brief: as §1
[4] = target: CDK9/cyclin T1 (Homo sapiens) (UniProt O60563+P50750); experiment: Inhibition of human CDK9/Cyclin T assessed as residual activity at 16 uM relative to control; format: protein-complex assay
[5] = target: T1, Serine/threonine-protein kinase haspin (Homo sapiens) (UniProt Q8TF76); experiment: Inhibition of human haspin assessed as residual activity at 16 uM relative to control
T1 sequence (whole entry): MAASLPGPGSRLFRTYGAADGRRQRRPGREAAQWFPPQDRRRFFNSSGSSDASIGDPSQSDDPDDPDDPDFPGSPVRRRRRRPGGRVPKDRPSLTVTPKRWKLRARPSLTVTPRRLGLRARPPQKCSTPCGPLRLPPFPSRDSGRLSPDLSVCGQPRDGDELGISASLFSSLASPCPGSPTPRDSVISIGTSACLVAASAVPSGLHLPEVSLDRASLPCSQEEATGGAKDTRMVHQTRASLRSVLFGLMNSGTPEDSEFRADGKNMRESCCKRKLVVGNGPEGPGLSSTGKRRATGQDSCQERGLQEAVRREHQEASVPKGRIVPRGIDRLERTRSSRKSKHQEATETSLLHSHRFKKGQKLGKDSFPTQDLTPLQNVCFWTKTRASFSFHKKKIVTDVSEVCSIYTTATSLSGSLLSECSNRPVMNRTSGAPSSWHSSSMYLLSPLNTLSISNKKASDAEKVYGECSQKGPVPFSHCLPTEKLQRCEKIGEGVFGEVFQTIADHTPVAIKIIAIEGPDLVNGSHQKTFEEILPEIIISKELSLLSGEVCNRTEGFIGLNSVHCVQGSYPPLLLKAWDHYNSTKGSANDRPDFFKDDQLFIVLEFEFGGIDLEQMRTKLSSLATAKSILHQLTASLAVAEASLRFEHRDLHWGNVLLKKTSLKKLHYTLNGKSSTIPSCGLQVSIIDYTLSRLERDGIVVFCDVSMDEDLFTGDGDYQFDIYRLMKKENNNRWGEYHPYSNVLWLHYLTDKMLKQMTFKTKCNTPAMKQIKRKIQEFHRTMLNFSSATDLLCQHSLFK

[6] = target: Aurora kinase B (Homo sapiens) (UniProt Q96GD4); experiment: Inhibition of human Aurora-B assessed as residual activity at 16 uM relative to control
Chain of Aurora kinase B (Homo sapiens) (Q96GD4 whole entry): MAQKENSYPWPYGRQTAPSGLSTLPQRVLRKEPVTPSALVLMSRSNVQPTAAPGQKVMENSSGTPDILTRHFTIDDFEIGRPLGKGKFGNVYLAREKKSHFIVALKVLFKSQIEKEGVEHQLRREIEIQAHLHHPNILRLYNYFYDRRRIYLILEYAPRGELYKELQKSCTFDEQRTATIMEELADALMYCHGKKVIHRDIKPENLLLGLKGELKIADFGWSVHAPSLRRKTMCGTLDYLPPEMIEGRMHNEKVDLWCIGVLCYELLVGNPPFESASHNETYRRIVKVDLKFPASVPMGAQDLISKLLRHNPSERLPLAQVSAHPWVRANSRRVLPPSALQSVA

Leishmania donovani = experiment: Inhibition of Leishmania donovani TLK assessed as residual activity at 16 uM relative to control
[7] = target: Serine/threonine-protein kinase pim-1 (Homo sapiens) (UniProt P11309); experiment: Inhibition of human Pim1 assessed as residual activity at 16 uM relative to control
Chain of Serine/threonine-protein kinase pim-1 (Homo sapiens) (P11309 whole entry, looked up): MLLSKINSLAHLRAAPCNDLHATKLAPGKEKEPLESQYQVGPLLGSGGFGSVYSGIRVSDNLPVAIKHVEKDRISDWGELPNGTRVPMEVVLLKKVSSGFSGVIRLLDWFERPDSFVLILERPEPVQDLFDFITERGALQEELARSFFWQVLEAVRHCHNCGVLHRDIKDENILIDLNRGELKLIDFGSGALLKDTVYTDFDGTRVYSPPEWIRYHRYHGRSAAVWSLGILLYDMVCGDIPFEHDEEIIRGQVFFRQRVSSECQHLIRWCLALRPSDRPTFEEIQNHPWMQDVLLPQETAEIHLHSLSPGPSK

[8] = target: Glycogen synthase kinase-3 (Sus scrofa) (UniProt B2LUN4+I6LNT8); experiment: Inhibition of pig GSK3 alpha/beta assessed as residual activity at 16 uM relative to control; format: protein assay
[9] = target: T2, Putative casein kinase I (Leishmania major) (UniProt O96999); experiment: Inhibition of Leishmania major CK1 assessed as residual activity at 16 uM relative to control
T2 sequence (whole entry): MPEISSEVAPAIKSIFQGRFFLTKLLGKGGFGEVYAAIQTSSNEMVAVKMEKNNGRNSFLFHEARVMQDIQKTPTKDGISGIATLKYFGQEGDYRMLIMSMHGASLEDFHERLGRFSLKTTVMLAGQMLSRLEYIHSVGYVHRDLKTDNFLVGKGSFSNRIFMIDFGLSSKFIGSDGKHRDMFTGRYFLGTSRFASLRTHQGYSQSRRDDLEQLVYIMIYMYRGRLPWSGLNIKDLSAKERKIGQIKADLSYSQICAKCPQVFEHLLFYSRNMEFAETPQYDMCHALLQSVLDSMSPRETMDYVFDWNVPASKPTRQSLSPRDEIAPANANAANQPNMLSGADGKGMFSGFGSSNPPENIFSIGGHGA

[10] = target: Dual specificity tyrosine-phosphorylation-regulated kinase 1A (Rattus norvegicus) (UniProt Q63470); experiment: Inhibition of rat DYRK1A assessed as residual activity at 16 uM relative to control
HCT-116 = experiment: Cytotoxicity against human HCT116 cells up to 100 uM; format: functional, cell-based
U-87 MG = experiment: Cytotoxicity against human U87MG cells up to 100 uM; format: functional, cell-based; conditions: U-87MG ATCC

With `O=C1OC2(C(=O)Nc3ccccc32)C2=C1NCCS2(=O)=O` (stereo not drawn) the Activity [1] was over 60%, the Activity (Pseudomonas aeruginosa) was “inactive” and the Activity [2] was over 60%. For the same compound, the Activity [3] was over 60%, the Activity (Enterococcus faecalis) was “inactive” and the Activity (Streptococcus pneumoniae) was “inactive”. For the same compound, the Activity (Klebsiella pneumoniae) was “inactive”, the Activity (Escherichia coli) was “inactive” and the Activity [4] was over 60%. It also gave an Activity [5] of over 60%, an Activity [6] of over 60% and an Activity (Leishmania donovani) of over 60%. The Activity [7] was over 60%, the Activity [8] was over 60% and the Activity [9] was over 60%. The Activity [10] was over 60%, the Activity (HCT-116) was “inactive” and the Activity (U-87 MG) was “inactive”.
